Assay results from different studies.
Compare with care: the assays were run in different laboratories.
Observed: cell growth or viability

Compound	cell line	assay	setting	CC50
Cc1ccc(S(=O)(=O)Nc2nc(N)c(-c3nc4ccccc4s3)c(-c3ccc(Cl)cc3)n2)cc1	BGM	–	–	190 mg/L
CC(C)Cn1c(=O)n(C)c(=O)c2c(-c3cncn3C)n(Cc3cccc4ccccc34)nc21	Huh-7	MTT	24 h	> 200 µM
CCOP(=O)(OCC)[C@@H]1C[C@@H](n2cc(Cn3ccc(NC(C)=O)nc3=O)nn2)ON1C (racemic)	human T-lymphocyte	–	72 h	> 250 µM
Cc1ccc(S(=O)(=O)Nc2ncc(-c3nc4ccccc4s3)c(N)n2)cc1	BGM	–	–	200 mg/L
CC(C)c1cc(Oc2c(Cl)cc(-n3nc(C#N)c(=O)[nH]c3=O)cc2Cl)n[nH]c1=O	LX-2	ATP luminescence	48 h, serum-free	> 50 µM
CCOP(=O)(OCC)[C@@H]1C[C@H](n2cc(-c3cccc(F)c3)nn2)ON1C	human T-lymphocyte	–	72 h	> 250 µM
O=C1O[C@H]2[C@@H]3OC(=O)c4cc(O)c(O)c(O)c4-c4c(O)c(O)c5oc(=O)c6c(c(O)c(O)c7oc(=O)c4c5c76)-c4c(cc(O)c(O)c4O)C(=O)OC[C@H]3OC(O)[C@@H]2OC(=O)c2cc(O)c(O)c(O)c2-c2c1cc(O)c(O)c2O (mixture of isomers)	Huh-7	MTT	–	> 5000 µM
O=C(O)/C=C/C=C/c1cccc(Oc2cc(Cl)cc(Cl)c2)c1	Huh-7	MTT	24 h	> 200 µM
COc1ccc(NC(=O)N2CCCCN3[C@H](COCCC(=O)O)[C@H](c4ccc(C#Cc5ccccc5)cc4)[C@@H]3C2)cc1	HEK-293T	–	–	> 40 µM
C[C@H](NC(=O)OCc1ccccc1)C(=O)Nc1ccc(C2S/C(=N\c3cccc(F)c3)N(Cc3ccco3)C2=O)cc1 (stereo partly drawn)	Huh-7	–	72 h, replicon	> 50 µM
Cc1ccc(C(=O)CNc2nc(NS(=O)(=O)c3ccccc3)ncc2-c2nc3ccccc3s2)cc1	BGM	–	–	170 mg/L
O[C@@H](c1cc(C(F)(F)F)nc2c(C(F)(F)F)cccc12)[C@H]1CCCCN1	Huh-7	MTT	24 h	15.9 µM
COc1ccc(NC(=O)N2CCCCN3C[C@H](c4ccc(C#Cc5ccccc5)cc4)[C@@H]3C2)cc1	HEK-293T	–	–	25 µM
CCOP(=O)(OCC)[C@@H]1C[C@@H](n2cc(-c3nccn3C)nn2)ON1C	human T-lymphocyte	–	72 h	> 250 µM
CO[C@H]1C[C@@H](C[C@H](C)[C@H]2CC(=O)[C@@H](C)/C=C(\C)[C@H](O)[C@H](OC)C(=O)[C@@H](C)C[C@@H](C)/C=C/C=C/C=C(\C)[C@H](OC)C[C@H]3CC[C@H](C)[C@](O)(O3)C(=O)C(=O)N3CCCC[C@@H]3C(=O)O2)CC[C@@H]1OCCO (racemic)	Huh-7	MTT	24 h	15.9 µM
CCOP(=O)(OCC)[C@@H]1C[C@H](n2cc(-c3ccc(F)cc3F)nn2)ON1C	human T-lymphocyte	–	72 h	≥ 250 µM
Nc1nc(NS(=O)(=O)c2ccccc2)ncc1-c1nc2ccccc2s1	BGM	–	–	220 mg/L
Cc1onc(-c2ccccc2)c1-c1ccc(S(N)(=O)=O)cc1	Huh-7	MTT	24 h	> 200 µM
CCOP(=O)(OCC)[C@@H]1C[C@@H](n2cc(C(=O)OC)nn2)ON1C (relative stereo)	human T-lymphocyte	–	72 h	> 250 µM
O=C(O)c1cc(-c2ccc(Br)cc2)nc2ccc(Cl)cc12	Huh-7	MTT	24 h	89.7 µM
O=C(CNc1nc(NS(=O)(=O)c2ccccc2)ncc1-c1nc2ccccc2s1)c1ccc(Cl)cc1	BGM	–	–	220 mg/L
CCOP(=O)(OCC)[C@@H]1C[C@@H](n2cc(Cn3cnc4c(N)ncnc43)nn2)ON1C (racemic)	human T-lymphocyte	–	72 h	> 250 µM
CCOc1ccc(-c2nc(CNCCc3ccc(F)cc3)cs2)cc1	Huh-7	MTT	24 h	87.8 µM
CCOP(=O)(OCC)[C@@H]1C[C@H](n2cc(Cn3cc(C)c(=O)[nH]c3=O)nn2)ON1C (racemic)	human T-lymphocyte	–	72 h	> 250 µM
C[C@@H](c1cc(Cl)cc(Cl)c1)N(C)c1ncc2c(N)nc(N)nc2n1	Huh-7	MTT	24 h	57.6 µM
CCOP(=O)(OCC)[C@@H]1C[C@@H](n2cc(-c3ccccn3)nn2)ON1C (racemic)	human T-lymphocyte	–	72 h	> 250 µM
CC(C)OC(=O)C(C)(C)Oc1ccc(C(=O)c2ccc(Cl)cc2)cc1	LX-2	ATP luminescence	48 h, serum-free	> 50 µM
